From PubChem BioAssay
An excerpt weighted towards active compounds, which were near 1.8% of everything screened.
Gli-Sufu antag: blocks Gli-Sufu signaling in a luciferase reporter; 340,000 compounds, 0.74% hits; Sufu-KO-LIGHT fibroblasts, Gli luciferase reporter luminescence; inhibition, % at 5 µM;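 active = inhibition above about 55%, limit read from the data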;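 note: 0% = DMSO-treated cells and 100% = wells with medium but no cells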
697 NFkB inh: inhibitors of the PMA/ionomycin-induced NF-kB reporter in 697 B cells; 330,000 compounds, 0.33% hits; 697 B-cell NF-kB luciferase reporter, 16 h; AID 435022; inhibition, % at 4 µM; in the data active = inhibition above about 35%
Jurkat NFkB inh: lowers PMA/ionomycin-induced NF-kB signal in Jurkat cells; PMA/ionomycin-induced NF-kB luciferase reporter, luminescence; AID 435003; 330,000 compounds, 0.53% hits; inhibition, % at 4 µM; in the data active = inhibition above about 50%
NR2E3 ag-1: NR2E3 (human) agonism; GST-NR2E3/biotin-RetCOR TR-FRET, 1536-well; inhibition of corepressor binding, % at 4.78 µM; 320,000 compounds, 0.12% hits; AID 2300;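 active = percent inhibition above the cutoff of mean plus 3 SD of all tested compounds, set per screening campaign, cut at about 20% in these data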;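 note: 0% = DMSO wells and 100% = biotin wells as full block of FRET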
Target sequence (Q9Y5X4 whole entry, looked up): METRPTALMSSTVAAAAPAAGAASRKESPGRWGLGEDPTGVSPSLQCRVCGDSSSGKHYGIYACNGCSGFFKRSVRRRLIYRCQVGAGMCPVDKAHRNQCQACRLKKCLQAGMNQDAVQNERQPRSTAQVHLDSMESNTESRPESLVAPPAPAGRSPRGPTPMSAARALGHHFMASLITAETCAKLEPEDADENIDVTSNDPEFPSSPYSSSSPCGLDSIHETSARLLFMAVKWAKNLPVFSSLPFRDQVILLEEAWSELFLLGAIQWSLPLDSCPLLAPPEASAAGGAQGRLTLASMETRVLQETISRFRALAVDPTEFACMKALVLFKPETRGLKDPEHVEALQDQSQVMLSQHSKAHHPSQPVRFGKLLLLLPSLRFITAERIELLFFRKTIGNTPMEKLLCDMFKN
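Material – GST-tagged NR2E3 plus biotinylated RetCOR corepressor · Quantity – NR2E3 fusion 1.35 nM · Times – 5 h incubation at 4 °C · Medium – pH 7.5 Tris-based buffer · Technique – TR-FRET, Eu(K)-anti-GST donor, streptavidin-D2 acceptor, ex 340, em 617/671 nm · Benchmarks – high control biotin, low control 0.6% DMSO · Format – 1536-well plates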
GalR3 antag: antagonists of human GalR3; inhibition, % at 3 µM; HEK293 GalR3-CNG cAMP membrane potential fluorescence; galR3 body fused to GalR1 C-terminus; 360,000 compounds, 0.44% hits; AID 651719;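 active = inhibition above the screen-wide average plus 3 SD, cut at about 13% in these data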;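 note: forskolin and galanin both at EC90 stimulate the cells; cAMP rise reported by CNG channel membrane potential dye signal; 0% = forskolin plus galanin with DMSO and 100% = forskolin alone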
Target sequence (O60755 1-299 limits assumed): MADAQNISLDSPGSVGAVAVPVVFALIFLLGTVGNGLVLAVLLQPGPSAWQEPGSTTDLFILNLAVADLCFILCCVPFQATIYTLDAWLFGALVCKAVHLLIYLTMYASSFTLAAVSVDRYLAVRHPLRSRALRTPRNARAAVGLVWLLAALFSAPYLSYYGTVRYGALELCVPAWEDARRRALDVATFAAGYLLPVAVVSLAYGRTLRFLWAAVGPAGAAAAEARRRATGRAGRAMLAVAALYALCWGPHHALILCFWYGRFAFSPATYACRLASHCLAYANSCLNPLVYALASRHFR
NR2E3 ag-2: activates human NR2E3 receptor | Q9Y5X4 | CHO-S Gal4-NCOR/VP16-NR2E3 two-hybrid, luciferase | inhibition of corepressor binding, % at 3.98 µM | 360,000 compounds, 0.35% hits;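 active = inhibition above the mean of all tested compounds plus 3 SD, cut at about 70% in these data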;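 note: 0% = DMSO with NR2E3 transfected cells and 100% = cells lacking NR2E3 construct; higher means lower luciferase signal from less NR2E3 corepressor binding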
GalR3 antag conf: GalR3 (human) antagonism, confirmation. shares compounds with GalR3 antag. HEK293 GalR3 CNG cAMP biosensor, membrane potential fluorescence; galR3 fused to GalR1 carboxy tail; challenged with forskolin and galanin at EC90. inhibition, % at 3 µM. 1,600 compounds, 59% hits. AID 652245;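 active = inhibition above the primary screen's cutoff, the mean inhibition of all screened compounds plus 3 SD, cut at about 13% in these data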;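 note: 0% = forskolin plus galanin and 100% = forskolin alone with DMSO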
CNG parental: parental cell agonism counter-screen for GalR3 antagonists; 1,600 compounds, 10% hits; HEK293-CNG parental cells, cAMP membrane potential fluorescence; normalised: DMSO wells 0%, forskolin wells 100%; shares compounds with GalR3 antag; activation, % at 3 µM; in the data active = activation above about 1.3%
The depositor's hits bear a star; . = no result shown.

SMILES	Gli-Sufu antag	697 NFkB inh	Jurkat NFkB inh	NR2E3 ag-1	GalR3 antag	NR2E3 ag-2	GalR3 antag conf	CNG parental
CCOC(=O)C1CCN(C(=O)C2CCN(S(=O)(=O)c3ccc4c(c3)CC(C)N4C(C)=O)CC2)CC1 (stereo not drawn)	-34.8	9.1	9.3	9.0	2.8	28.4	.	.
O=S(=O)(c1ccccc1)c1ncc(C(F)(F)F)cc1Cl	2.6	-9.8	-9.3	.	15.4*	17.2	23.8*	0.6
Cc1cc(N2CCOCC2)n2nc(C)c(-c3ccc(Cl)cc3)c2n1	-12.5	4.6	3.7	3.9	-8.7	-39.7	.	.
CCC(=O)NC(c1ccc(OC)cc1)c1cc(Cl)c2cccnc2c1O (stereo not drawn)	44.1	-23.5	14.5	-0.5	2.6	0.1	.	.
COC(=O)C1=C(C)N(C)C(=NCc2ccc(OC)cc2)NC1c1ccc(C(F)(F)F)cc1 (stereo not drawn)	.	.	.	.	-7.7	.	.	.
Cc1ccc(/C=C/C(=O)Nc2ccc(S(=O)(=O)Nc3ncccn3)cc2)cc1	-6.0	6.7	8.4	-2.9	13.1*	11.9	6.4	0.3
Cn1c(C(=O)NN)cc2cc(Oc3ccccc3)ccc21	-8.1	14.8	-3.0	-3.8	60.0*	4.8	43.8*	-0.4
Cc1cc(N2CCNC[C@@H]2C)ccc1N1C[C@@H](C)O[C@@H](C)C1	.	.	.	.	-6.1	.	.	.
CC1Cc2ccccc2N1C(=O)COC(=O)c1ccc(O)cc1 (stereo not drawn)	1.7	16.7	8.7	0.1	-6.8	20.1	.	.
COc1cc(NC(=O)c2ccc3c(c2)OCO3)ccc1NC(=O)C(C)C	-1.2	-10.8	-7.1	2.3	4.1	-21.8	.	.
Cc1cccc(-c2nc3ccccc3c(=O)n2NC(=O)/C=C/c2ccc([N+](=O)[O-])cc2)c1	9.4	-32.1	-0.8	-2.2	44.6*	-17.9	33.9*	-0.1
CCCCCCCCN1C(=O)[C@@H](CC(=O)NCC2CCCCC2)C[C@@]2(C(=O)OC)C1=C[C@H](C1CCCC1)O[C@@H]2C	.	.	.	.	-4.3	.	.	.
O=C(Nc1ccccc1)c1ccc(S(=O)(=O)N2CCCCC2)cc1	-13.9	-7.7	-25.6	5.1	0.4	-6.5	.	.
CCn1c(=S)[nH]c2scc(-c3cccs3)c2c1=O	-28.6	.	.	.	2.1	-6.1	.	.
COc1ccc(CC2(CO)CCN(Cc3cccnc3)CC2)cc1	1.2	9.4	-0.2	1.2	-1.5	-24.7	.	.
O=C(OCc1ccccc1)N1Cc2ccnnc2CC1c1ccccc1-c1ccc(C(F)(F)F)cc1 (stereo not drawn)	.	.	.	.	-6.9	.	.	.
Cc1cc(C)c(NC(=O)CNC(=O)COC(=O)CNC(=O)c2ccc(Cl)cc2Cl)c(C)c1	-11.7	19.0	-0.2	-0.6	0.8	5.5	.	.
CC(C)N1CCN(Cc2cc3ccccc3[nH]2)CC1CCO (stereo not drawn)	5.2	6.3	1.9	-5.3	-3.5	-2.9	.	.
O=C(CSc1nc2ccccc2o1)Nc1ccc(N2CCOCC2)c(Cl)c1	-60.1	-122.5	-128.8	2.6	92.0*	5.5	108.9*	-0.2
CC(C)c1ccc(C(=O)COC(=O)C(O)c2ccccc2)cc1 (stereo not drawn)	0.5	-24.2	-10.4	.	-6.4	-0.8	.	.
CN1CCCCC(NC(=O)c2cccc([N+](=O)[O-])c2)C1=O (stereo not drawn)	.	.	.	.	-6.1	.	.	.
COC(=O)C1C2CC3c4[nH]c5cc(OC)ccc5c4CCN3CC2CC(OC(=O)CC(C)=O)C1OC (stereo not drawn)	3.9	.	.	.	-3.0	-4.6	.	.
COc1ccc(C2c3c(-c4cc(Cl)c(C)cc4O)n[nH]c3C(=O)N2Cc2cccnc2)cc1OC (stereo not drawn)	7.5	-7.5	9.8	1.0	63.7*	-10.4	66.8*	0.7
CC(=O)/C=C/n1c(=S)oc2ccccc21	45.0	.	.	2.0	14.6*	.	2.3	1.6*
O=S1(=O)c2cc(Cl)ccc2N2CC[C@H](C2)N1Cc1ccc(Cl)c(Cl)c1	.	.	.	.	-7.9	.	.	.
SMILES	Gli-Sufu antag	697 NFkB inh	Jurkat NFkB inh	NR2E3 ag-1	GalR3 antag	NR2E3 ag-2	GalR3 antag conf	CNG parental
COc1cccc2[nH]c3c(N4CCCC(C)C4)ncnc3c12 (stereo not drawn)	-25.3	-41.6	-5.7	-10.0	83.6*	-74.5	94.4*	0.8
COC(=O)C1=C(C)N(Cc2ccccc2C(F)(F)F)C(=NCc2cc(OC)c(OC)c(OC)c2)NC1c1ccccc1 (stereo not drawn)	.	.	.	.	-5.2	.	.	.
COC(=O)c1c(-c2cc(OC)cc(OC)c2)sc2ccc(OC)cc12	-13.3	-3.0	-14.8	.	-4.4	-44.8	.	.
Nc1[nH]c(C(=O)c2ccccc2)c(-c2cccc(C(F)(F)F)c2)c1C(=O)c1c[nH]c2ccccc12	.	.	.	.	-0.9	.	.	.
Nc1ccc(-c2nc3ccccc3s2)cn1	-81.2	-95.7	-133.3	1.4	-7.8	-112.1	.	.
CC(C)n1c(=S)[nH]c2scc(-c3cccs3)c2c1=O	-6.7	-16.2	-10.8	0.1	13.2*	18.6	1.6	0.2
O=C(O)CCCn1cc(NC(=O)c2ccc(F)cc2)cn1	0.4	11.0	0.2	1.4	1.4	5.8	.	.
O=C(CCCCl)Oc1ccc2cc(-c3ccc4ccccc4n3)c(=O)oc2c1	-39.6	-61.4	-34.9	2.6	14.1*	-71.9	12.9*	0.2
FC(F)(F)c1cc(-c2ccccc2)nc(N2CCCCCC2)n1	2.8	-12.2	18.8	2.5	14.7*	-11.6	3.5	0.1
CC(C)c1ccc(/C=C/C(=O)NC(=S)Nc2ccc(CN3CCOCC3)cc2)cc1	4.6	3.1	-10.5	5.9	46.3*	-46.7	75.2*	22.0*
COc1ccc(C(=O)NCc2cccc(Cl)c2)cc1S(=O)(=O)N1CCOCC1	-2.8	1.8	5.4	1.9	-5.2	-0.2	.	.
COc1cc(/C=N/n2cnc3c(sc4nc(C)cc(C)c43)c2=O)ccc1O	-4.8	-13.7	-8.5	-7.4	.	.	.	.
O=C(CSc1nc2ccccc2[nH]1)Nc1c(F)c(F)c(F)c(F)c1F	-0.8	-13.7	2.3	6.0	16.1*	4.0	7.2	-0.6
O=C(Nc1ccccc1)c1nn(-c2cccc(C(F)(F)F)c2)ccc1=O	-4.0	9.9	5.4	2.8	45.2*	-29.2	50.3*	0.2
CC1(C)Cc2nc3oc4c(=O)n(CC(=O)Nc5ccccc5)cnc4c3cc2CO1	-8.0	2.1	-3.9	-4.3	-3.5	-36.6	.	.
